The target in this assay is T1, Adenosine receptor A2b (Homo sapiens) (UniProt P29275).
T1 sequence (whole entry): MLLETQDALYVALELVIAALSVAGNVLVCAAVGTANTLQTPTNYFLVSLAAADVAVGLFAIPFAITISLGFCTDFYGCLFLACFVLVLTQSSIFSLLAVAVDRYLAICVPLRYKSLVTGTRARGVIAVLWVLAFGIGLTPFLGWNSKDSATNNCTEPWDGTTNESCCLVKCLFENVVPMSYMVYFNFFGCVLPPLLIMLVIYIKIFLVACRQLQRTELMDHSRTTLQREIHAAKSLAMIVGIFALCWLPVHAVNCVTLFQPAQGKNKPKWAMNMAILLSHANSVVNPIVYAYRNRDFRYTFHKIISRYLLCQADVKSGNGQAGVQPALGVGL
As to the kind of experiment: Agonist activity human adenosine A2B receptor expressed in CHO cells assessed as stimulation of adenylate cyclase relative to NECA. In kind it is functional, cell-based. A digest of the protocol:
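Stably transfected CHO cells; cAMP accumulation by enzyme immunoassay kit. Relative potency computed as pEC50(compound) minus pEC50(NECA) determined in the same publication.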

`CCNC(=O)[C@H]1O[C@@H](n2cnc3c(Nc4ccc(OCC(=O)Nc5ccccc5)cc4)nc(Cl)nc32)[C@H](O)[C@@H]1O`: the Activity was 0.561.

For the compound `CC(C)Nc1nc(C#C[C@H](O)c2ccccc2)nc2c1ncn2[C@@H]1O[C@H](CO)[C@@H](O)[C@H]1O`, the Activity was -0.569. Turning to `CCNC(=O)[C@H]1O[C@@H](n2cnc3c(NNC(=O)Cc4cccs4)nc(Cl)nc32)[C@H](O)[C@@H]1O`, the Activity is -0.576. Take `Nc1nc(C#C[C@H](O)c2ccccc2)nc2c1ncn2[C@@H]1O[C@H](CO)[C@@H](O)[C@H]1O`: the Activity was -0.412. For the compound `Nc1nc(OCCc2c[nH]c3ccc(O)cc23)nc2c1ncn2[C@@H]1O[C@H](CO)[C@@H](O)[C@H]1O`, the Activity is -0.806. The figure for `CCCCC#Cc1nc(NCC)c2ncn([C@@H]3O[C@H](CO)[C@@H](O)[C@H]3O)c2n1` is -1.62; for `CCNC(=O)[C@H]1O[C@@H](n2cnc3c(Nc4ccc(OCC(=O)Nc5ccc(C(C)(C)C)cc5)cc4)ncnc32)[C@H](O)[C@@H]1O` it is 0.976; for `Nc1nc(OCCc2c[nH]c3cc(Cl)ccc23)nc2c1ncn2[C@@H]1O[C@H](CO)[C@@H](O)[C@H]1O` it is -0.188.

For the compound `CCNC(=O)[C@H]1O[C@@H](n2cnc3c(Nc4ccc(OCC(=O)Nc5ccc(Br)cc5)cc4)ncnc32)[C@H](O)[C@@H]1O`, the Activity is 1.17. The value for `CCNC(=O)[C@H]1O[C@@H](n2cnc3c(Nc4ccc(OCC(=O)Nc5ccc(N6CCOCC6)cc5)cc4)ncnc32)[C@H](O)[C@@H]1O` was 0.287. As for `CCNC(=O)[C@H]1O[C@@H](n2cnc3c(Nc4ccc(OCC(=O)Nc5ccc(I)cc5)cc4)ncnc32)[C@H](O)[C@@H]1O`, the Activity is 0.71. The value for `CCNC(=O)[C@H]1O[C@@H](n2cnc3c(NNC(=O)c4ccco4)ncnc32)[C@H](O)[C@@H]1O` was 0.29. Consider `CCNC(=O)[C@H]1O[C@@H](n2cnc3c(NNC(=O)c4ccsc4)nc(Cl)nc32)[C@H](O)[C@@H]1O`, for which the Activity was -0.449.

Take `CCNC(=O)[C@H]1O[C@@H](n2cnc3c(NNC(=O)c4ccco4)nc(Cl)nc32)[C@H](O)[C@@H]1O`: the Activity is -0.118. The value for `CC(C)Nc1nc(C#C[C@@H](O)c2ccccc2)nc2c1ncn2[C@@H]1O[C@H](CO)[C@@H](O)[C@H]1O` was 0.398; that for `CNc1nc(C#C[C@H](O)c2ccccc2)nc2c1ncn2[C@@H]1O[C@H](CO)[C@@H](O)[C@H]1O` was -1.62. On to `CCNC(=O)[C@H]1O[C@@H](n2cnc3c(Nc4ccc(OCC(=O)Nc5ccc(Cl)cc5)cc4)ncnc32)[C@H](O)[C@@H]1O`, for which the Activity was 1.1. For `Nc1nc(OCCc2c[nH]c3ccc(I)cc23)nc2c1ncn2[C@@H]1O[C@H](CO)[C@@H](O)[C@H]1O`, the Activity was -1.13. The value for `Nc1nc(OCCc2c[nH]c3cc(Br)ccc23)nc2c1ncn2[C@@H]1O[C@H](CO)[C@@H](O)[C@H]1O` was 0.0389. Turning to `OC[C@H]1O[C@@H](n2cnc3c(Nc4ccccc4)ncnc32)[C@H](O)[C@@H]1O`, the Activity was -1.31. `CCNC(=O)[C@H]1O[C@@H](n2cnc3c(N)ncnc32)[C@H](O)[C@@H]1O`: the Activity is 0. On to `CNc1nc(C#C[C@@H](O)c2ccccc2)nc2c1ncn2[C@@H]1O[C@H](CO)[C@@H](O)[C@H]1O`, for which the Activity is -0.035. Consider `CCCCC#Cc1nc(NC)c2ncn([C@@H]3O[C@H](CO)[C@@H](O)[C@H]3O)c2n1`, for which the Activity was -1.62. Take `CCNC(=O)[C@H]1O[C@@H](n2cnc3c(NNC(=O)c4ccc(Br)o4)ncnc32)[C@H](O)[C@@H]1O`: the Activity was -0.363. The figure for `CNc1nc(C#CCCCc2ccccc2)nc2c1ncn2[C@@H]1O[C@H](CO)[C@@H](O)[C@H]1O` is -1.62; for `CCNC(=O)[C@H]1O[C@@H](n2cnc3c(Nc4ccc(OCC(=O)NCc5ccccc5)cc4)nc(Cl)nc32)[C@H](O)[C@@H]1O` it is -0.053; for `Nc1nc(C#C[C@@H](O)c2ccccc2)nc2c1ncn2[C@@H]1O[C@H](CO)[C@@H](O)[C@H]1O` it is 0.416.

Values taken from ChEMBL document CHEMBL1145544, “Probing distal regions of the A2B adenosine receptor by quantitative structure-activity relationship modeling of known and novel agonists” (J Med Chem, 2008).
